Tested on: Fibroblast
Experiment: Multiplex assay against human fibroblast
Type: toxicity, cell-based
In short: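 Compound was added to live cells that had been stained at seeding with Hoechst33342, BioTracker Green Microtubule Cytoskeleton Dye, MitoTracker Red and Annexin V Alexa Fluor 680, and imaging followed on a CQ1 microscope at 37°C and 5% CO2. CellPathfinder machine-learning gating divided cells into Hoechst high-intensity objects or normal cells, normal cells into healthy, pyknosed or fragmented nuclei, and pyknosed cells into mitotic or apoptotic. Tubulin, mitochondrial-mass and membrane-permeability phenotypes are per cents of healthy-nucleus cells.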

[1] = 12 h, 1 µM, compound concentration 1 uM, replicate 1
[2] = 12 h, 1 µM, compound concentration 1 uM, replicate 2
[3] = 12 h, 10 µM, compound concentration 10 uM, replicate 1
[4] = 12 h, 10 µM, compound concentration 10 uM, replicate 2
[5] = 24 h, 1 µM, compound concentration 1 uM, replicate 1
[6] = 24 h, 1 µM, compound concentration 1 uM, replicate 2
[7] = 24 h, 10 µM, compound concentration 10 uM, replicate 1
[8] = 24 h, 10 µM, compound concentration 10 uM, replicate 2
[9] = 48 h, 1 µM, compound concentration 1 uM, replicate 1
[10] = 48 h, 1 µM, compound concentration 1 uM, replicate 2
[11] = 48 h, 10 µM, compound concentration 10 uM, replicate 1
[12] = 48 h, 10 µM, compound concentration 10 uM, replicate 2

## N#CCNC(=O)c1ccc(-c2ccnc(Nc3ccc(N4CCOCC4)cc3)n2)cc1 [MOMELOTINIB]
[1]
  Population Apoptotic (%): 64%
  Population Fragmented Nuclei (%): 26%
  Population Healthy Nuclei (%): 40%
  Population Hoechst High Intensity Objects (%): 11%
  Population Membrane Permeable-Phenotype (%): 30%
  Population Mitochondria Different-Phenotype (%): 4%
  Population Mitotic Cells (%): 35%
  Population Normal (%): 88%
  Population Pyknosed Nuclei (%): 33%
  Population Tubulin-Different-Phenotype (%): 21%
  Total Cell Count: 117
[2]
  Population Apoptotic (%): 60%
  Population Fragmented Nuclei (%): 1%
  Population Healthy Nuclei (%): 88%
  Population Hoechst High Intensity Objects (%): 8%
  Population Membrane Permeable-Phenotype (%): 2%
  Population Mitochondria Different-Phenotype (%): 13%
  Population Mitotic Cells (%): 40%
  Population Normal (%): 91%
  Population Pyknosed Nuclei (%): 9%
  Population Tubulin-Different-Phenotype (%): 11%
  Total Cell Count: 3119
[3]
  Population Apoptotic (%): 63%
  Population Fragmented Nuclei (%): 40%
  Population Healthy Nuclei (%): 28%
  Population Hoechst High Intensity Objects (%): 13%
  Population Membrane Permeable-Phenotype (%): 16%
  Population Mitochondria Different-Phenotype (%): 10%
  Population Mitotic Cells (%): 36%
  Population Normal (%): 86%
  Population Pyknosed Nuclei (%): 31%
  Population Tubulin-Different-Phenotype (%): 45%
  Total Cell Count: 153
[4]
  Population Apoptotic (%): 13%
  Population Fragmented Nuclei (%): 27%
  Population Healthy Nuclei (%): 47%
  Population Hoechst High Intensity Objects (%): 10%
  Population Membrane Permeable-Phenotype (%): 0%
  Population Mitochondria Different-Phenotype (%): 6%
  Population Mitotic Cells (%): 86%
  Population Normal (%): 89%
  Population Pyknosed Nuclei (%): 24%
  Population Tubulin-Different-Phenotype (%): 6%
  Total Cell Count: 56
[5]
  Population Apoptotic (%): 56%
  Population Fragmented Nuclei (%): 26%
  Population Healthy Nuclei (%): 52%
  Population Hoechst High Intensity Objects (%): 11%
  Population Membrane Permeable-Phenotype (%): 27%
  Population Mitochondria Different-Phenotype (%): 0%
  Population Mitotic Cells (%): 43%
  Population Normal (%): 88%
  Population Pyknosed Nuclei (%): 20%
  Population Tubulin-Different-Phenotype (%): 18%
  Total Cell Count: 127
[6]
  Population Apoptotic (%): 66%
  Population Fragmented Nuclei (%): 7%
  Population Healthy Nuclei (%): 86%
  Population Hoechst High Intensity Objects (%): 10%
  Population Membrane Permeable-Phenotype (%): 6%
  Population Mitochondria Different-Phenotype (%): 15%
  Population Mitotic Cells (%): 33%
  Population Normal (%): 89%
  Population Pyknosed Nuclei (%): 5%
  Population Tubulin-Different-Phenotype (%): 8%
  Total Cell Count: 3108
[7]
  Population Apoptotic (%): 48%
  Population Fragmented Nuclei (%): 39%
  Population Healthy Nuclei (%): 37%
  Population Hoechst High Intensity Objects (%): 14%
  Population Membrane Permeable-Phenotype (%): 29%
  Population Mitochondria Different-Phenotype (%): 12%
  Population Mitotic Cells (%): 51%
  Population Normal (%): 85%
  Population Pyknosed Nuclei (%): 23%
  Population Tubulin-Different-Phenotype (%): 46%
  Total Cell Count: 147
[8]
  Population Apoptotic (%): 45%
  Population Fragmented Nuclei (%): 31%
  Population Healthy Nuclei (%): 52%
  Population Hoechst High Intensity Objects (%): 5%
  Population Membrane Permeable-Phenotype (%): 28%
  Population Mitochondria Different-Phenotype (%): 34%
  Population Mitotic Cells (%): 54%
  Population Normal (%): 94%
  Population Pyknosed Nuclei (%): 16%
  Population Tubulin-Different-Phenotype (%): 14%
  Total Cell Count: 59
[9]
  Population Apoptotic (%): 44%
  Population Fragmented Nuclei (%): 34%
  Population Healthy Nuclei (%): 57%
  Population Hoechst High Intensity Objects (%): 16%
  Population Membrane Permeable-Phenotype (%): 16%
  Population Mitochondria Different-Phenotype (%): 1%
  Population Mitotic Cells (%): 55%
  Population Normal (%): 83%
  Population Pyknosed Nuclei (%): 8%
  Population Tubulin-Different-Phenotype (%): 17%
  Total Cell Count: 129
[10]
  Population Apoptotic (%): 80%
  Population Fragmented Nuclei (%): 33%
  Population Healthy Nuclei (%): 61%
  Population Hoechst High Intensity Objects (%): 15%
  Population Membrane Permeable-Phenotype (%): 4%
  Population Mitotic Cells (%): 20%
  Population Normal (%): 84%
  Population Pyknosed Nuclei (%): 5%
  Population Tubulin-Different-Phenotype (%): 21%
  Total Cell Count: 117
[11]
  Population Apoptotic (%): 60%
  Population Fragmented Nuclei (%): 47%
  Population Healthy Nuclei (%): 40%
  Population Hoechst High Intensity Objects (%): 14%
  Population Membrane Permeable-Phenotype (%): 25%
  Population Mitochondria Different-Phenotype (%): 9%
  Population Mitotic Cells (%): 40%
  Population Normal (%): 85%
  Population Pyknosed Nuclei (%): 11%
  Population Tubulin-Different-Phenotype (%): 37%
  Total Cell Count: 155
[12]
  Population Apoptotic (%): 50%
  Population Fragmented Nuclei (%): 52%
  Population Hoechst High Intensity Objects (%): 8%
  Population Membrane Permeable-Phenotype (%): 11%
  Population Mitochondria Different-Phenotype (%): 1%
  Population Mitotic Cells (%): 50%
  Population Normal (%): 91%
  Population Pyknosed Nuclei (%): 6%
  Population Tubulin-Different-Phenotype (%): 58%
  Total Cell Count: 162
